These results are taken from paper PMC5035790 (Annals of Oncology, 2016).

Bounds are passed on as bounds.

The experiment deals with advanced solid tumors. The experiment can be described thus: Tumor response by investigator, modified RECIST version 1.1. The experiment is classed as in vivo, human. The gist of the method:
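Solid-tumour patients (dose-escalation cohorts 0.1–1.2 mg/kg, expansion at 0.8 mg/kg) received a 1-h IV infusion on days 1, 8 and 15 of 28-day cycles until progression. Response was by investigator assessment using modified RECIST 1.1. PTEN loss by IHC was defined as 0% tumour cells staining, low as 1% to <5%, and positive as ≥5%.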

Compound `COc1c(OCCCN2CCOCC2)ccc2c1N=C(NC(=O)c1cnc(N)nc1)N1CCN=C21` [copanlisib, Copanlisib] returned a tumor reduction (1 patient with endometrial carcinoma, 0.4 mg/kg cohort, stable disease) above 25%. Where the note is “10 patients without complete PTEN loss”, the “objective response or stable disease for >4 cycles” value was “none”. Besides, under “48 patients with solid tumors, 2 patients, 1 confirmed, 1 unconfirmed”, the “partial response (PR)” value came to 4%. For the setting “48 patients with solid tumors, one patient”, the “complete response (CR)” value is on record as 2%. Moreover, where the note is “48 patients with solid tumors, seven patients”, the “disease progression by clinical judgment” value stood at 15%. In addition, the “patients with stable disease ≥6 cycles” value (of the 15 patients with stable disease) is 6 patients. Moreover, the “cycles until CR” value (patient with endometrial carcinoma, PIK3CA and PTEN mutations, complete PTEN loss, 0.8 mg/kg) was determined as 10 cycles. For the same compound, the overall response rate (patients with solid tumors) worked out at 6%. Further, the “CR, PR, or stable disease lasting ≥6 cycles” value (solid tumors at MTD with complete PTEN loss, 3 of 7) is reported as 43%. For the same compound, the “CR, PR, or stable disease” value (solid tumors at MTD without PTEN loss, seven patients) was “none”.
